Experimental data taken from ChEMBL document CHEMBL3632607, “Identification and SAR of Glycine Benzamides as Potent Agonists for the GPR139 Receptor” (ACS Med Chem Lett, 2015).
Blank lines part the entries; values can stand above or below the compound they belong to. The source made the active and inactive calls. No cut-off for these calls is given here.

Columns and labels:
[1] = target: T1, Probable G-protein coupled receptor 139 (Homo sapiens, UniProt Q6DWJ6); assay: Agonist activity at human GPR139 receptor expressed in HEK293 cells assessed as calcium mobilization by FLIPR assay; format: functional, cell-based
T1 sequence (Q6DWJ6 whole entry): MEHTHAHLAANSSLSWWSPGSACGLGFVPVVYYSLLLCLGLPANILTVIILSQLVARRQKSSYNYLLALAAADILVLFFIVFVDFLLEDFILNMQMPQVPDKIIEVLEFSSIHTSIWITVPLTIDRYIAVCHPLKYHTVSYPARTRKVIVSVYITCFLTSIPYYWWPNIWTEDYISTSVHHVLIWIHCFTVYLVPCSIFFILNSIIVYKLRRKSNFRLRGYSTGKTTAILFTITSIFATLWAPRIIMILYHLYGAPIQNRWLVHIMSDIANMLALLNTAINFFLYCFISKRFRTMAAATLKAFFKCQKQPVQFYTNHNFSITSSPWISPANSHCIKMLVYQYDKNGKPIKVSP

[2] = target: Cytochrome P450 2C19 (Homo sapiens, UniProt P33261); assay: Inhibition of CYP2C19 in human liver microsomes using S-mephenytoin as substrate up to 10 uM by LC-MS/MS analysis; format: ADME
Cytochrome P450 2C19, sequence (P33261 whole entry): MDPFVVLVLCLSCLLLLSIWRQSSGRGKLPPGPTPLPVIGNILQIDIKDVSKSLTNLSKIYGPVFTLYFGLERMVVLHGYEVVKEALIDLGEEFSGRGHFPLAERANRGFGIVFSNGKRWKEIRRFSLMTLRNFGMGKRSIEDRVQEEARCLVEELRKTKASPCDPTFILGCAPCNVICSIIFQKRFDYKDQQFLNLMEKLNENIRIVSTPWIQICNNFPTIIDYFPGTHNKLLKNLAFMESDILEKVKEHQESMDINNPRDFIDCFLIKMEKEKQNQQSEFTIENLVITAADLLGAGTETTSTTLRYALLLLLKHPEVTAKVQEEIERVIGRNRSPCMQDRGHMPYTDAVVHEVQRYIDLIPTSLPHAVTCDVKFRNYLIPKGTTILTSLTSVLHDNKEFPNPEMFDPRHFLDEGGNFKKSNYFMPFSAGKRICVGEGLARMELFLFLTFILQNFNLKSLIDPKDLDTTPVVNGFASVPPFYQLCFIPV

[3] = Oral bioavailability in Sprague-Dawley rat at 5 mg/kg; format: ADME, organism-based; conditions: in vivo
[4] = Efflux ratio of apparent permeability from basolateral to apical side to apical to basolateral side in MDCK cells; format: ADME, cell-based, Canis lupus familiaris; conditions: dog
In short: (§1)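 Permeability was measured in MDR1-transfected Madin Darby canine kidney (MDR1-MDCK) cells. Papp is given in units of 1 × 10–6 cm/s. The efflux ratio is Papp basal-to-apical divided by Papp apical-to-basal.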

[5] = Apparent permeability of the compound in MDCK cells; format: ADME, cell-based, Canis lupus familiaris; conditions: dog; in short: as §1
[6] = Extraction ratio in rat liver microsomes at 1 uM after 1 hr by LC-MS/MS analysis; format: ADME; conditions: read-out: ERH
In short: (§2)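 Extraction ratio is in vitro microsomal clearance divided by Q, the species-specific hepatic blood flow (human or rat).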

[7] = target: T2, Cytochrome P450 2C8 (Homo sapiens, UniProt P10632); assay: Inhibition of CYP2C8 in human liver microsomes using paclitaxel as substrate up to 10 uM by LC-MS/MS analysis; format: ADME
T2 sequence (P10632 whole entry): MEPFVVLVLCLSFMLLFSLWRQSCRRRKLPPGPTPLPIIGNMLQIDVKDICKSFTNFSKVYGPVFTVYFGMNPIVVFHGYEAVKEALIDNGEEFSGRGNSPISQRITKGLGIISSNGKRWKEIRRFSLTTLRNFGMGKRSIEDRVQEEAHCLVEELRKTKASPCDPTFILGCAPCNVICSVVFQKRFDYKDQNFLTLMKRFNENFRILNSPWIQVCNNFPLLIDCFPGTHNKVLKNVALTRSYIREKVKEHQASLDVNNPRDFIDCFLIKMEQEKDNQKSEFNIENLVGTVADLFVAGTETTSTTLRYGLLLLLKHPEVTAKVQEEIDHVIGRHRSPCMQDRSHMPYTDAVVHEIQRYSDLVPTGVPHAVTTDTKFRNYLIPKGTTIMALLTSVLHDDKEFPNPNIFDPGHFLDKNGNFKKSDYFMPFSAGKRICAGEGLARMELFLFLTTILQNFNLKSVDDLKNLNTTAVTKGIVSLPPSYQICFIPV

[8] = target: T3, Cytochrome P450 1A2 (Homo sapiens, UniProt P05177); assay: Inhibition of CYP1A2 in human liver microsomes using phenacetin as substrate up to 10 uM by LC-MS/MS analysis; format: ADME
T3 sequence (P05177 whole entry): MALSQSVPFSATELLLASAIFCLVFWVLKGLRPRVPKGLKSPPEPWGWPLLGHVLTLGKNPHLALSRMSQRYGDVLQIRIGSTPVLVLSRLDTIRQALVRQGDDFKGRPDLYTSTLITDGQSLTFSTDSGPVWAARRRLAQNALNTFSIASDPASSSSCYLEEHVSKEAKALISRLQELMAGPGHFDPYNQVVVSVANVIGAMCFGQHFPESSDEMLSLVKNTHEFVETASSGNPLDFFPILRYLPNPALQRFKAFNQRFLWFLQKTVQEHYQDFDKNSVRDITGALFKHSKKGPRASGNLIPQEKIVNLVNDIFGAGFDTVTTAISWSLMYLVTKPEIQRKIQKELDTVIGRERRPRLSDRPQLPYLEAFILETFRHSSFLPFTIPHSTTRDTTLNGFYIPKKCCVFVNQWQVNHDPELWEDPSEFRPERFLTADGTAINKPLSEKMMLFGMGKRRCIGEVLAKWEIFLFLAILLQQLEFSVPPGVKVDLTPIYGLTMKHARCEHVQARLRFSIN

[9] = Fraction unbound in rat brain at 0.1 to 10 uM after 6 hrs by LC-MS/MS analysis; format: ADME, tissue-based
[10] = target: T4, Probable G-protein coupled receptor 139 (Homo sapiens) (UniProt Q6DWJ6); assay: Total binding affinity to human GPR139 receptor expressed in CHO-TRex cells at 10 nM after 60 mins by scintillation counting; format: cell-based
T4 sequence (whole entry): T1 sequence (Q6DWJ6 whole entry)
In short: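 Whole CHO-TRex cells stably expressing human GPR139 were incubated with 10 nM of the tritiated ligand to measure total binding. Nonspecific binding was defined by blocking with 10 μM of an unlabelled reference GPR139 agonist. Specific binding was taken as total minus nonspecific.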

[11] = target: Cytochrome P450 3A4 (Homo sapiens, UniProt P08684); assay: Inhibition of CYP3A4 in human liver microsomes using midazolam as substrate up to 10 uM by LC-MS/MS analysis; format: ADME
Cytochrome P450 3A4, sequence (P08684 whole entry): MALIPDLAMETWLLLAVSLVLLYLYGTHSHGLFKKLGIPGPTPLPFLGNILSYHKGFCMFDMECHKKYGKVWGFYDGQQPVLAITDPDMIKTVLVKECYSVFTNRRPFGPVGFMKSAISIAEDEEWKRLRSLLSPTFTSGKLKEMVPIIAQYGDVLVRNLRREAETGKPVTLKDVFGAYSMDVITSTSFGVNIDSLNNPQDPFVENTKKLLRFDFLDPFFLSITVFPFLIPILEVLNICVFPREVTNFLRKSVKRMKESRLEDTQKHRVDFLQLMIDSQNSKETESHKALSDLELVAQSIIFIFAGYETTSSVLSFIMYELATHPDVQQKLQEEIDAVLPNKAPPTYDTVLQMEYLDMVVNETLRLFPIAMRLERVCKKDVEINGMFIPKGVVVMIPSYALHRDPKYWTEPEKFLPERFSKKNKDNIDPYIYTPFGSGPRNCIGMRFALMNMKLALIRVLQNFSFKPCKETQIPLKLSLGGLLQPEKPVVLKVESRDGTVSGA

[12] = target: Cytochrome P450 2C9 (Homo sapiens, UniProt P11712); assay: Inhibition of CYP2C9 in human liver microsomes using diclofenac as substrate up to 10 uM by LC-MS/MS analysis; format: ADME
Cytochrome P450 2C9, sequence (P11712 whole entry): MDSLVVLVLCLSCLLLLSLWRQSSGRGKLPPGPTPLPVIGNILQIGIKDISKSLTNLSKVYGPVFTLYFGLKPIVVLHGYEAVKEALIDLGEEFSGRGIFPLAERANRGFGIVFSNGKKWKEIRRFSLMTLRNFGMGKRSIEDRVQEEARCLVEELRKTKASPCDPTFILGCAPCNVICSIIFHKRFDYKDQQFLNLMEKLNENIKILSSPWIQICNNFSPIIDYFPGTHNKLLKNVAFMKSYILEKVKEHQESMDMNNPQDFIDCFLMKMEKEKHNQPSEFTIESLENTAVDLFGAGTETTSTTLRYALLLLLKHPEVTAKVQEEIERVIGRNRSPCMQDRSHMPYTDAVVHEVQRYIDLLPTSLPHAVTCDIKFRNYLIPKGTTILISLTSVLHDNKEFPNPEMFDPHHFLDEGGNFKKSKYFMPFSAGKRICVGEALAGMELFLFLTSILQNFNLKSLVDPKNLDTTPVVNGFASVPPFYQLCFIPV

[13] = Extraction ratio in human liver microsomes at 1 uM after 1 hr by LC-MS/MS analysis; format: ADME; conditions: read-out: ERH; in short: as §2
[14] = target: Cytochrome P450 2D6 (Homo sapiens, UniProt P10635); assay: Inhibition of CYP2D6 in human liver microsomes using dextromethorphan as substrate up to 10 uM by LC-MS/MS analysis; format: ADME
Cytochrome P450 2D6, sequence (P10635 whole entry): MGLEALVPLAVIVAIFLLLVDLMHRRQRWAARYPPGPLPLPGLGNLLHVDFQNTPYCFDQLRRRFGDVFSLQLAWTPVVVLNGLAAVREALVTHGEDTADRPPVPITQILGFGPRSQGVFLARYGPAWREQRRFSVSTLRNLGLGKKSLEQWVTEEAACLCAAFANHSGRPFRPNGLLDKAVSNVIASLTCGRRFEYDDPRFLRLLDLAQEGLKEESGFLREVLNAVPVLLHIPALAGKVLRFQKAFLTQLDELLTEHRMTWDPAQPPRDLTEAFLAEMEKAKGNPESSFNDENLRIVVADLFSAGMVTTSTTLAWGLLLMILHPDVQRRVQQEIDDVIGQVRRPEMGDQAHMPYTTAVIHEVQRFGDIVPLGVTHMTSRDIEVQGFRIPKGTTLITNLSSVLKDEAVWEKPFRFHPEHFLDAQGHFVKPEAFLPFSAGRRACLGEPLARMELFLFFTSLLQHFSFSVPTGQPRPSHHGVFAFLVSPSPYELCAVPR

[15] = Aqueous solubility of the compound in 30 mM phosphate buffer at pH 7 after 3 days; format: physicochemical
[16] = target: T5, Protein Gpr142 (Rattus norvegicus) (UniProt F1LWD8); assay: Agonist activity at rat GPR142 receptor
T5 sequence (whole entry): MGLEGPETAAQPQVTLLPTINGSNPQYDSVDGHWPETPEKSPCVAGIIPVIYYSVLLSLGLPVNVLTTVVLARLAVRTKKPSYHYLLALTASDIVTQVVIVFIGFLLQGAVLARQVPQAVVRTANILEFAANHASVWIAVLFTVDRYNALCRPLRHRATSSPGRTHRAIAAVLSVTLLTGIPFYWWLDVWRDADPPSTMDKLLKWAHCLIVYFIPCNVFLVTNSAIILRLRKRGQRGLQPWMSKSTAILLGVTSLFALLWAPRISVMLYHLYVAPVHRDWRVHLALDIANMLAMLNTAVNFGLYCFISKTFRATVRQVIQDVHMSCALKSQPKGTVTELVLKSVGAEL

[17] = Fraction unbound in human plasma at 0.1 to 10 uM after 6 hrs by LC-MS/MS analysis; format: ADME, cell-free
[18] = Clearance in Sprague-Dawley rat at 1 mg/kg, iv; format: ADME, organism-based; conditions: in vivo
[19] = AUC in Sprague-Dawley rat at 1 mg/kg, iv and 5 mg/kg, po; format: ADME, organism-based; conditions: in vivo
[20] = Half life in Sprague-Dawley rat at 1 mg/kg, iv; format: ADME, organism-based; conditions: in vivo
[21] = Fraction unbound in rat plasma at 0.1 to 10 uM after 6 hrs by LC-MS/MS analysis; format: ADME, cell-free
[22] = Aqueous solubility of the compound in 30 mM phosphate buffer at pH 2 after 3 days; format: physicochemical
[23] = Volume of distribution at steady state in Sprague-Dawley rat at 1 mg/kg, iv and 5 mg/kg, po; format: ADME, organism-based; conditions: in vivo, read-out: Vdss
[24] = Cmax in Sprague-Dawley rat at 5 mg/kg, po; format: ADME, organism-based; set-up: dose 5 mg/kg, route oral; conditions: in vivo
[25] = Ratio of drug level in brain to plasma in Sprague-Dawley rat at 1 mg/kg, iv and 5 mg/kg, po; format: ADME, organism-based; conditions: read-out: BPR

Structure (SMILES): C[C@@H](NC(=O)CNC(=O)c1cccc(Cl)c1)c1ccccc1
EC50 [1]: 2100 nM

Structure (SMILES): C[C@H](NC(=O)CNC(=O)c1cccc(Cl)c1Cl)c1ccccc1
EC50 [1]: 52 nM

Structure (SMILES): C[C@H](NC(=O)CNC(=O)c1cc(Cl)cc(Br)c1)c1ccccc1
EC50 [1]: 78 nM

Structure (SMILES): C[C@H](NC(=O)CNC(=O)c1ccccc1Cl)c1ccccc1
EC50 [1]: 150 nM

Structure (SMILES): CC(NC(=O)CSC(=O)c1ccccc1)c1ccccc1 (stereo not given)
EC50 [1]: 670 nM

Structure (SMILES): C[C@H](NC(=O)CNC(=O)c1cc(Cl)ccc1Cl)c1ccccc1
EC50 [1]: 40 nM

Structure (SMILES): COc1cc(OC)cc(C(=O)NNC(=O)Nc2cccc3ccccc23)c1
EC50 [1]: 43 nM

Structure (SMILES): C[C@H](NC(=O)CNCc1cccc(Cl)c1)c1ccccc1
EC50 [1]: > 10000 nM

Structure (SMILES): C[C@H](NC(=O)CNC(=O)c1cc(Cl)cc(Cl)c1)c1ccccc1
EC50 [1]: 46 nM

Structure (SMILES): C[C@H](NC(=O)CNC(=O)c1cc(F)cc(Cl)c1)c1ccccc1
EC50 [1]: 24 nM

Structure (SMILES): COc1cc(OC)cc(C(=O)NCC(=O)N[C@@H](C)c2ccccc2)c1
EC50 [1]: 32 nM

Structure (SMILES): C[C@H](NC(=O)CNC(=O)c1ccc(Cl)cc1)c1ccccc1
EC50 [1]: 118 nM

More lines, now with the values ahead:

EC50 [1]: > 10000 nM
Structure (SMILES): C[C@H](NCCNC(=O)c1cccc(Cl)c1)c1ccccc1

EC50 [1]: 1700 nM
Structure (SMILES): COc1cccc(C(=O)NCC(=O)N[C@H](C)c2ccccc2)c1

inhibition (INH) [2]: Not Active
bioavailability [3]: 49%
efflux ratio [4]: 1.7
Papp [5]: 32 ×10⁻⁶ cm/s
hepatic extraction ratio at 1 h, 1 µM [6]: 0.4
inhibition (INH) [7]: Not Active
inhibition (INH) [8]: Not Active
fraction unbound at 6 h, up to 10 µM [9]: 0.09
Activity [10]: Active
inhibition (INH) [11]: Not Active
inhibition (INH) [12]: Not Active
hepatic extraction ratio at 1 h, 1 µM [13]: 0.3
inhibition (INH) [14]: Not Active
solubility at 72 h [15]: > 35 µM
Activity [16]: inactive
fraction unbound at 6 h, up to 10 µM [17]: 0.1
clearance [18]: 53 mL/min/kg
AUC [19]: 683 ng·h/mL
half-life [20]: 2.5 h
fraction unbound at 6 h, up to 10 µM [21]: 0.25
solubility at 72 h [22]: > 35 µM
Vd [23]: 2.1 L/kg
Cmax [24]: 317 ng/mL
Kp [25]: 1.2
Structure (SMILES): C[C@H](NC(=O)CNC(=O)c1cccc(Cl)c1)c1ccccc1

EC50 [1]: 66 nM
Structure (SMILES): COc1cccc(C(=O)N[C@@H](C)C(=O)N[C@@H](C)c2ccccc2)c1

EC50 [1]: 52 nM
Structure (SMILES): C[C@H](NC(=O)CNC(=O)c1cccc(C(F)(F)F)c1)c1ccccc1

EC50 [1]: 162 nM
Structure (SMILES): C[C@H](NC(=O)CNC(=O)c1ccccc1)c1ccccc1

EC50 [1]: 440 nM
Structure (SMILES): COc1cccc(C(=O)N[C@H](C)C(=O)N[C@@H](C)c2ccccc2)c1

inhibition (INH) [2]: Not Active
efflux ratio [4]: 5.5
Papp [5]: 16 ×10⁻⁶ cm/s
hepatic extraction ratio at 1 h, 1 µM [6]: 0.8
inhibition (INH) [7]: Not Active
inhibition (INH) [8]: Not Active
fraction unbound at 6 h, up to 10 µM [9]: 0.16
EC50 [1]: 33 nM
inhibition (INH) [11]: Not Active
inhibition (INH) [12]: Not Active
hepatic extraction ratio at 1 h, 1 µM [13]: 0.3
inhibition (INH) [14]: Not Active
solubility at 72 h [15]: > 35 µM
fraction unbound at 6 h, up to 10 µM [17]: 0.14
fraction unbound at 6 h, up to 10 µM [21]: 0.36
solubility at 72 h [22]: > 35 µM
Structure (SMILES): COc1cccc(C(=O)NCC(=O)N[C@@H](C)c2ccccc2)c1

EC50 [1]: 46 nM
Structure (SMILES): C[C@H](NC(=O)CNC(=O)c1cccc(OC(F)(F)F)c1)c1ccccc1

EC50 [1]: 54 nM
Structure (SMILES): C[C@H](NC(=O)CNC(=O)c1cccc(F)c1)c1ccccc1

EC50 [1]: 193 nM
Structure (SMILES): C[C@H](NC(=O)CNC(=O)c1ccc(Cl)c(Cl)c1)c1ccccc1

EC50 [1]: 59 nM
Structure (SMILES): C[C@H](NC(=O)CNC(=O)c1cccc(C#N)c1)c1ccccc1

EC50 [1]: 283 nM
Structure (SMILES): COc1cccc(C(=O)N[C@@H](CO)C(=O)N[C@@H](C)c2ccccc2)c1

EC50 [1]: 10000 nM
Structure (SMILES): COc1cccc(C(=O)N[C@@H](Cc2ccccc2)C(=O)N[C@@H](C)c2ccccc2)c1

EC50 [1]: 24 nM
Structure (SMILES): Cc1cccc(C(=O)NCC(=O)N[C@@H](C)c2ccccc2)c1
